In BindingDB's records for doi:10.1021/jm051126f (The Ohio State University, 2006):

Biological target: T1, Aromatase (Homo sapiens, UniProt P11511)
T1 sequence (P11511 whole entry): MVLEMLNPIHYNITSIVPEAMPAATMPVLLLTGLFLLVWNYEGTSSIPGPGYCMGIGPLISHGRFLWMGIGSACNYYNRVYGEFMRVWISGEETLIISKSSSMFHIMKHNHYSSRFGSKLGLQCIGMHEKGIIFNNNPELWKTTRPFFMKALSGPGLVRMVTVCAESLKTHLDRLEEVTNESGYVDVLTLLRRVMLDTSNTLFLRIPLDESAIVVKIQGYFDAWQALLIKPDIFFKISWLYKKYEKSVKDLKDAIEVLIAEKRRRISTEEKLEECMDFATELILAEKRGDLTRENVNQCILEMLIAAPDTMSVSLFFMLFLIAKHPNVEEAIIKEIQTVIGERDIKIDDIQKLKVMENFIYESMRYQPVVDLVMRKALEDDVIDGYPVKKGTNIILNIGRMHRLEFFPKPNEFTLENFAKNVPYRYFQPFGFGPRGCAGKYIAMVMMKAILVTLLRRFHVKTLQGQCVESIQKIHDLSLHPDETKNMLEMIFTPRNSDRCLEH
Experiment: Inhibition of CYP450 aromatase activity in SK-BR-3 cells
Procedure, shortened: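 Tritium water release assay in intact SK-BR-3 cells. Cells were treated 24 h with compound or 0.1% DMSO vehicle, then the medium was changed and cells were given 100 nM [1β-3H]-androstenedione for 3 h. Protein was precipitated with TCA and the medium chloroform- and charcoal-extracted. Released 3H2O was counted and expressed per million cells (DNA assay). IC50 came from nonlinear regression on five concentrations in triplicate.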

IC50 [µM]	Structure (SMILES)
> 25	COc1cc([N+](=O)[O-])ccc1NS(C)(=O)=O [N-(2-methoxy-4-nitrophenyl)methanesulfonamide]
> 25	COc1cc([N+](=O)[O-])ccc1N(C)S(C)(=O)=O [N-methyl-N-(2-methoxy-4-nitrophenyl)methanesulfonamide]
